One data set concerns HEK-293. Description: mammalian cytotoxicity. Format: cell-based. As to conditions: for cytotoxicity (significant = >20% cell death): up until 10 μg/mL, HEK-293; for difference between cytotoxic concentration and MIC values: HEK-293 vs MRSA strains, depending on the strain.
For the next data set, the system named is NorA, efflux pump. The following applies: NorA inhibitor; cited from earlier work.
The nature of data set [1]: MIC broth double-dilution assay with the inoculum size of the time-kill assays. The format is cell-based. The following applies: inoculum 1×10^6 CFU/mL.
The test system of data set [2] is S. epidermidis ATCC 35984 (strain AC). Description: membrane disruption, propidium iodide staining. The format is cell-based. The following applies: 1× and 4× MIC. The essentials:
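Membrane integrity was assessed by propidium iodide uptake, with red-stained cells scored as membrane-compromised. […] Controls: untreated and aminoglycoside-treated cells (negative), and a tobramycin derivative carrying a C14 linear alkyl thioether at the 6″-position (positive).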

The test system is the same in data set [3]. Description: ROS production, DCFH-DA staining. Format: cell-based. As to conditions: 1× and 4× MIC, 1 h at 37 °C. The essentials:
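Untreated cells served as negative control and 1 mM H2O2 as positive control. Cells were then stained with DCFH-DA (40 μg/mL) and examined by fluorescence microscopy.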

For data set [4], the system named is S. aureus ATCC 6538 (strain A). As to conditions: 2 μg/mL; cited from earlier work.
The subject of another data set is MRSA S22 (strain W). Description: time-kill assay. Format: cell-based, S. aureus. The following applies: 4× MIC, over 24 h.
For data set [5], the system named is S. aureus ATCC 6538 (strain A). Briefly: reduction of established biofilm. Format: cell-based. The following applies: 1× to […] MIC tested, concentration not given.
For data set [6], the system named is murine red blood cells (mRBCs). Description: hemolytic assay. Format: cell-based, mouse. The following applies: compared to ebselen / among ebsulfur analogues tested.
Another data set relates to S. aureus ATCC 25923. Description: MIC, broth double dilution. As to conditions: Staphylococcus aureus, ATCC25923, strain B = S. aureus ATCC 25923. The format is cell-based.
For the next data set, the system named is MRSA NRS77. Description: MIC, broth double dilution. The format is cell-based, S. aureus. The following applies: Staphylococcus aureus, MRSA|NRS77, strain T = MRSA NRS77.
The subject of another data set is E. faecium BM4105-RF. Description: MIC, broth double dilution. Format: cell-based. As to conditions: Enterococcus faecium, BM4105RF, strain AF = E. faecium BM4105-RF.
Data set [7] is described as follows: solubility in liquid Mueller-Hinton medium. Format: physicochemical.
The test system of a further data set is S. aureus strains. Description: MIC over the panel of S. aureus strains. The format is cell-based.

≈ marks a conversion by molar mass, not a printed value. Entries after “also recorded” stand apart in the source; their conditions may differ. Like-named read-outs stand apart in the source and are kept apart here.

Regarding `O=c1c2ccccc2sn1-c1cccc2ccccc12` [2l], the “cytotoxicity (significant = >20% cell death)” value in the data set with HEK-293 was “did not display any significant cytotoxicity”.

A word on the IC50: it is the concentration at which inhibition is half-maximal. Consider `O=[N+]([O-])c1ccc2[nH]c(-c3ccccc3)cc2c1` [5-nitro-2-phenyl-(1H)-indole], for which, in the data set on NorA, efflux pump, the IC50 was less than 5 µM.

For `O=c1c2ccccc2[se]n1-c1ccccc1` [Ebselen, 2-phenyl-1,2-benzisoselenazol-3(2H)-one, reference compound], the “MIC values with time-kill inoculum size compared with standard MIC” value (shortened to “MIC values … compared with standard MIC”) in [1] was “remained identical”. The “cytotoxicity (significant = >20% cell death)” value in the data set with HEK-293 is “very similar”. For the same compound, the “membrane disruption (PI uptake)” value in data set [2] is listed as “no sign of membrane disruption”. For the same compound, in data set [3], the “ROS production (DCFH-DA)” value was “led to production of ROS”. The biofilm reduction result in [4] is recorded as “approximately 60%”.

Turning to `CCCCCCCCn1sc2ccccc2c1=O` [3c], in the data set on MRSA S22 (strain W), the “reduction of bacterial load” value was 1.5 orders of magnitude. Moreover, the biofilm reduction result in data set [5] is “low to no biofilm reduction”. For the same compound, the “hemolytic activity, comparison” value in data set [6] was “less hemolytic when compared to ebselen”. Further, the “membrane disruption (PI uptake)” value in [2] is given as “no sign of membrane disruption”. Besides, the “ROS production (DCFH-DA)” value in [3] is “led to production of ROS”.

The MIC is the lowest concentration that inhibits growth of the organism. With `NCC[C@H](O)C(=O)N[C@@H]1C[C@H](N)[C@@H](O[C@H]2O[C@H](CN)[C@@H](O)[C@H](O)[C@H]2O)[C@H](O)[C@H]1O[C@H]1O[C@H](CO)[C@@H](O)[C@H](N)[C@H]1O` [AMK, amikacin, reference compound], the figures for the MIC in the data set with S. aureus ATCC 25923, against MRSA NRS77 and against E. faecium BM4105-RF were not above 0.5 µg/mL, not above 0.5 µg/mL and not below 125 µg/mL, respectively. Further, the “MIC values … compared with standard MIC” value in [1] is “remained identical”.

`O=c1c2ccccc2sn1-c1ccccn1` [2m]: the solubility entry in data set [7] is reported as “soluble enough for biological testing”.

With `CC(C)c1cccc(-n2sc3ccccc3c2=O)c1` [2h], the MIC with E. faecium BM4105-RF was in the range of 2 to 7.8 µg/mL (≈ 7.42 to 29 µM). In addition, the “improvement in MIC values when compared to the parent compound 2a” value with S. aureus strains is listed as “up to 16 fold”. In addition, the “MIC values … compared with standard MIC” value in [1] was “remained identical”. The “hemolytic activity, comparison” value in data set [6] was “less hemolytic when compared to ebselen; also recorded: least hemolytic”. In the data set with HEK-293, the “difference between cytotoxic concentration and MIC values” is recorded as “up to 40 fold”; the “cytotoxicity (significant = >20% cell death)” value is recorded as “did not display any significant cytotoxicity”.

In the case of `CC(C)c1ccc(-n2sc3ccccc3c2=O)cc1` [2e], the “improvement in MIC values when compared to the parent compound 2a” value in the data set with S. aureus strains is listed as “up to 16 fold”. Further, in the data set on HEK-293, the “difference between cytotoxic concentration and MIC values” is listed as “up to 40 fold”; the “cytotoxicity (significant = >20% cell death)” value was “did not display any significant cytotoxicity”.

In the case of `COc1cc(OC)cc(-n2sc3ccccc3c2=O)c1` [2k], the MIC against E. faecium BM4105-RF was in the range of 2 to 7.8 µg/mL (≈ 6.96 to 27.1 µM).

Take `O=c1c2ccccc2sn1-c1ccccc1` [2a, 2-phenyl-1,2-benzisothiazol-3(2H)-one]: the MIC against E. faecium BM4105-RF lay within 2 to 7.8 µg/mL (≈ 8.8 to 34.3 µM). Besides, the “reduction of bacterial load” value in the data set on MRSA S22 (strain W) is reported as 1.5 orders of magnitude. For the same compound, in data set [2], the “membrane disruption (PI uptake)” value was “no sign of membrane disruption”. For the same compound, the “ROS production (DCFH-DA)” value in data set [3] is “led to production of ROS”.

For the compound `O=c1c2ccccc2sn1-c1cccc(Br)c1` [2g], the “MIC values … compared with standard MIC” value in data set [1] was “remained identical”.

Regarding `CCCCCCn1sc2ccccc2c1=O` [3b], the “reduction of bacterial load” value with MRSA S22 (strain W) is 1.5 orders of magnitude. Also, in data set [2], the “membrane disruption (PI uptake)” value is given as “no sign of membrane disruption”. Also, the “ROS production (DCFH-DA)” value in [3] is recorded as “led to production of ROS”.

The record behind these values is article PMC5045767 (Bioorganic & medicinal chemistry, 2016).
